Experimental data taken from PubChem BioAssay.
Calls of active or inactive are those of the source.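 The calls were made as follows, unless noted: active = viability at or under a set limit in both replicates, limit being median viability minus 3 SD (cut at about 48% in these data, passing the limit was not always enough); inconclusive = at or under the limit in just one replicate; inactive = at or above the limit in both replicates.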

Tests used:
[1] = reducers of endogenous Her2 protein level, primary screen, SKBR3 breast tumor cells, AlphaScreen, ATP viability (AID 461;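 active = Her2 level under about 52% in both replicate screens, with viability over 70% of control, limit read from the data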;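 as to Her2 level: lower value means less Her2 protein in the cells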;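 as to viability: percent of carrier control wells set as 100% viability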); conditions: 18-24 h, measured here: SKBR3 viability, ATP luminescence, at 10 µM
[2] = target: Receptor tyrosine-protein kinase erbB-2 (Homo sapiens) (UniProt P04626); experiment: as above; conditions: 18-24 h, at 10 µM, stronger effect = lower value
[3] = SK-BR-3 cell growth inhibitors, pilot screen, 24 h, human (AID 572;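 active = viability at or below 10% of carrier control in both of two separate runs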;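 also: compound exposure lasted between 18 and 24 h rather than exactly 24 h; 100% = carrier-treated control wells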); conditions: SK-BR-3 viability, CellTiter-Glo luminescence, at 10 µM, stronger effect = lower value
[4] = HUVEC growth inhibition – cell-based, human, primary screen (AID 575;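 active = viability at or below 30% in both replicate assays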;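 also: 100% = median of untreated cell wells with 0.1% DMSO on each plate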); conditions: HUVEC proliferation, CellTiter-Glo luminescence, 72 h; at 10 µM; stronger effect = lower value
Outline: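 Test system – primary HUVEC, no more than 12 passages · Dosing – one dose, 10 µM final, 0.1% DMSO · Times – 72 h treatment at 37 °C · Measured by – ATP-based CellTiter-Glo luminescent read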

[5] = growth inhibitors of H69AR lung tumor, primary screen, human, duplicate replicates (AID 580); conditions: H69AR lung tumor cells viability, ATP luminescence, 72 h; at 10 µM; stronger effect = lower value;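 also: 100% = mean luminescence of untreated wells and 0% = no signal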
[6] = reversal of MRP1-mediated doxorubicin resistance, pilot screen, H69AR cells, doxorubicin co-treatment (AID 601;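 active = viability loss from added drug above about 55%, and viability with drug at most 40%, in both replicates, limit read from the data, passing the limit was not always enough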); conditions: CellTiter-Glo, 72 h, at 10 µM; for differential viability (reversal): stronger effect = higher value
[7] = 384-well plate pilot, post-Golgi transport modulator project, inhibition of yeast transport mutant growth (AID 636; in the data active = inhibition above about 31%); conditions: absorbance 615 nm, about 18 h, stronger effect = higher value
[8] = growth suppression of yeast trafficking mutant, preliminary HTS, modulators of trafficking downstream of Golgi apparatus project, 1536-format plate, OD 615 nm (AID 637; in the data active = inhibition above about 30%); conditions: yeast transport mutant growth, absorbance 615 nm, 18 h; stronger effect = higher value
[9] = H69AR cells + 2 uM doxorubicin, measured here: viability with 2 uM doxorubicin, stronger effect = lower value
[10] = H69AR cells, compound alone cytotoxicity

Receptor tyrosine-protein kinase erbB-2 (Homo sapiens), sequence (P04626 whole entry, looked up): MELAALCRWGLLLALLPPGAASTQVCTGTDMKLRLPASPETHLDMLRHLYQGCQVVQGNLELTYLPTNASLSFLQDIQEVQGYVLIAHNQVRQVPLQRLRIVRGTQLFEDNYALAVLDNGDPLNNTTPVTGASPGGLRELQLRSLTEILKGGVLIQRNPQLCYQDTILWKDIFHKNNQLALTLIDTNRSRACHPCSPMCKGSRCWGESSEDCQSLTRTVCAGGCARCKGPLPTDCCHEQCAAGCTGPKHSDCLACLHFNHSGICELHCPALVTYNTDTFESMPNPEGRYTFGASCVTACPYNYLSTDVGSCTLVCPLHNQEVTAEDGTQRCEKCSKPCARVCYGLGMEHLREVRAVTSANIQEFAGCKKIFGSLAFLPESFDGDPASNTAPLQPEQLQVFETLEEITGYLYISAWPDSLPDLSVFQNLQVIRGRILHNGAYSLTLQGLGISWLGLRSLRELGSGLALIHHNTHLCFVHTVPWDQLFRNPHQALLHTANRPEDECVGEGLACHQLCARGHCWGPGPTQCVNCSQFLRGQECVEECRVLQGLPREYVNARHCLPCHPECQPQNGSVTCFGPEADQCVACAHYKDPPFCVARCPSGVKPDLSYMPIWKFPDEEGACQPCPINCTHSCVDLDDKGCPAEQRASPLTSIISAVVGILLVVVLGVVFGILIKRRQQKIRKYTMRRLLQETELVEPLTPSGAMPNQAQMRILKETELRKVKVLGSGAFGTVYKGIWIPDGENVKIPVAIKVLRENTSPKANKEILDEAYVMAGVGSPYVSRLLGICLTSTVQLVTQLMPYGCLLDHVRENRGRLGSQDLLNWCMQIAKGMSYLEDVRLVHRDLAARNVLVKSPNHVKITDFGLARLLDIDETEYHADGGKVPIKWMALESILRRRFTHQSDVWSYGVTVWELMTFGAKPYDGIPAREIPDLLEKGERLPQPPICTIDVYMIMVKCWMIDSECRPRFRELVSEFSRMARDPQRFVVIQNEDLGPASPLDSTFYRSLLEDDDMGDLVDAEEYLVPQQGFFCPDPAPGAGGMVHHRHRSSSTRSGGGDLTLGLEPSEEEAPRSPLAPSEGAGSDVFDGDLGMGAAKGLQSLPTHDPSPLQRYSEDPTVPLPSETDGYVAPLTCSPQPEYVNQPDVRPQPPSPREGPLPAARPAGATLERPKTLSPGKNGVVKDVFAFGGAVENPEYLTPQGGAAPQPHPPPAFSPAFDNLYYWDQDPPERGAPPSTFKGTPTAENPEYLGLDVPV

Structure (SMILES)	viability [1] [%]	Her2 level [2]	viability [3]	viability [4]	viability [5]	differential viability (reversal) ([6]; H69AR cells + 2 uM doxorubicin)	viability [6, 9] [%]	viability [6, 10] [%]	inhibition [7]	inhibition [8]
COc1ccc(-c2cc(C(=O)NCCc3ccccc3)no2)cc1OC	102	85.5% (inactive)	102% (inactive)	92.3% (inactive)	89.9% (inactive)	3.29% (inactive)	86.6	89.9	-4.19% (inactive)	-12.7% (inactive)
Cc1nnc(SCC(=O)Nc2ccc(Br)cn2)[nH]c1=O	118	85% (inactive)	118% (inactive)	98.7% (inactive)	98.3% (inactive)	4.71% (inactive)	93.6	98.3	1.84% (inactive)	8.17% (inactive)
Cc1ccc(-c2noc(CCC(=O)NCC3CCN(Cc4cccc(C)c4)CC3)n2)cc1	93.5	82.5% (inactive)	93.5% (inactive)	53.9% (inactive)	84.6% (inactive)	-11% (inactive)	95.6	84.6	-4.87% (inactive)	1.83% (inactive)
COc1ccc2nc(N3CCC(C)CC3)c(C#N)cc2c1	108	101% (inactive)	108% (inactive)	86.6% (inactive)	26.8% (active)	3.77% (inactive)	23	26.8	-5.33% (inactive)	2.62% (inactive)
Cc1c(C(=O)OC2CCCCC2)[nH]c2c1C(=O)CC(C)(C)C2	82.5	116% (inactive)	82.5% (inactive)	48.8% (inactive)	78.8% (inactive)	-3.71% (inactive)	82.5	78.8	-3.55% (inactive)	-17.5% (inactive)
NC(=O)c1c(NC(=O)CSc2nnc(-c3ccco3)n2-c2ccccc2)sc2c1CCC2	76	68% (inactive)	76% (inactive)	56.5% (inactive)	28.9% (active)	-37.9% (inactive)	66.8	28.9	-4% (inactive)	35.7% (active)
O=C(Nc1ccccc1-c1ccccc1)NC1CCN(CC(=O)N2CCOCC2)CC1	98	103% (inactive)	98% (inactive)	91.7% (inactive)	99.3% (inactive)	7.87% (inactive)	91.4	99.3	-2.34% (inactive)	-3.11% (inactive)
COc1ccccc1-c1noc(-c2cccnc2)n1	94	102% (inactive)	94% (inactive)	117% (inactive)	92.3% (inactive)	0.91% (inactive)	91.4	92.3	-2.89% (inactive)	-0.66% (inactive)
CCNC(=O)CC1C(=O)N(c2ccc(F)cc2)C(=O)N1CCC(C)C (stereo not given)	103	80.5% (inactive)	103% (inactive)	98.4% (inactive)	92.9% (inactive)	8.4% (inactive)	84.5	92.9	0.66% (inactive)	-3.64% (inactive)
COC(=O)c1ccc(Cl)c(NC(C)=O)c1	108	99.5% (inactive)	108% (inactive)	70.9% (inactive)	97.2% (inactive)	7.73% (inactive)	89.5	97.2	-1.17% (inactive)	-0.33% (inactive)
COC(=O)c1cc(NC(=O)C2CC=CCC2C(=O)O)cc(C(=O)OC)c1 (stereo not given)	97.5	86.5% (inactive)	97.5% (inactive)	104% (inactive)	109% (inactive)	15.8% (inactive)	92.7	109	-4.8% (inactive)	-1.94% (inactive)
Cc1nc(SCC#N)c2c(C)c(C)sc2n1	128	107% (inactive)	128% (inactive)	98.6% (inactive)	98.4% (inactive)	9.83% (inactive)	88.6	98.4	-5.33% (inactive)	-0.65% (inactive)
O=C(CCn1nc(-c2ccccc2)ccc1=O)N1CCCC1	97	96% (inactive)	97% (inactive)	114% (inactive)	94.4% (inactive)	-0.505% (inactive)	94.9	94.4	-4.74% (inactive)	0.48% (inactive)
O=C(c1cc2n(n1)C(C(F)(F)F)CC(c1ccc(Cl)cc1)N2)N1CCCC1 (stereo not given)	86.5	68% (inactive)	86.5% (inactive)	82.1% (inactive)	90.9% (inactive)	-0.385% (inactive)	91.3	90.9	-6.84% (inactive)	3.17% (inactive)
O=C(CSc1ncn[nH]1)c1ccco1	120	92% (inactive)	120% (inactive)	95.9% (inactive)	94.7% (inactive)	-3.81% (inactive)	98.5	94.7	-1.56% (inactive)	0.33% (inactive)
O=C(OCC#CCSc1nnc(-c2ccccc2)o1)c1cccs1	130	92% (inactive)	130% (inactive)	98.3% (inactive)	94.9% (inactive)	12.1% (inactive)	82.8	94.9	-6.13% (inactive)	-4.92% (inactive)

Structure (SMILES)	viability [1] [%]	Her2 level [2]	viability [3]	viability [4]	viability [5]	differential viability (reversal) ([6]; H69AR cells + 2 uM doxorubicin)	viability [6, 9] [%]	viability [6, 10] [%]	inhibition [7]	inhibition [8]
CCn1nnc(-c2ccccc2NC(=O)c2ccc(-n3cnnn3)cc2)n1	95.5	87% (inactive)	95.5% (inactive)	67.7% (inactive)	75.7% (inactive)	1.74% (inactive)	73.9	75.7	-0.79% (inactive)	1.15% (inactive)
O=c1c2c3nc4ccccc4nc3n(CC3CCCO3)c2ncn1CCc1ccccc1 (stereo not given)	97	83.5% (inactive)	97% (inactive)	76.2% (inactive)	70.4% (inactive)	38.6% (inactive)	31.8	70.4	-6.93% (inactive)	-2.62% (inactive)
C/C(=C(\C#N)C(=O)NCCCN1CCOCC1)N(C)C	96.5	106% (inactive)	96.5% (inactive)	95.2% (inactive)	102% (inactive)	8.58% (inactive)	93.1	102	-1.58% (inactive)	5.57% (inactive)
CSCSC1=C(C#N)C(c2ccc(Cl)cc2)C(C(C)=O)=C(C)N1 (stereo not given)	106	94.5% (inactive)	106% (inactive)	64.3% (inactive)	75.2% (inactive)	-5.35% (inactive)	80.6	75.2	-5.32% (inactive)	1.31% (inactive)
Cc1ccc(Br)cc1S(=O)(=O)N1CCN(c2ccccc2)CC1	93.5	116% (inactive)	93.5% (inactive)	76.2% (inactive)	79.4% (inactive)	-5.03% (inactive)	84.5	79.4	1.17% (inactive)	-8.5% (inactive)
CC(=O)c1ccc(-c2nc3ccccc3n2C)o1	104	81% (inactive)	104% (inactive)	96.7% (inactive)	72.7% (inactive)	3.04% (inactive)	69.6	72.7	-6.8% (inactive)	-1.9% (inactive)
COc1ccc(CN2CC(C(=O)NCc3ccccn3)CC2=O)cc1 (stereo not given)	92.5	104% (inactive)	92.5% (inactive)	101% (inactive)	105% (inactive)	9.59% (inactive)	95.1	105	-5% (inactive)	-4.03% (inactive)
C=CCn1c(Cc2cccs2)nnc1SCC(=O)Nc1ccc(OC)c(OC)c1	108	109% (inactive)	108% (inactive)	89.6% (inactive)	85.3% (inactive)	-5.02% (inactive)	90.3	85.3	-5.06% (inactive)	0% (inactive)
Cn1c(SCC(N)=O)nnc1C1CCN(S(=O)(=O)c2ccccc2C(F)(F)F)CC1	114	97.5% (inactive)	114% (inactive)	112% (inactive)	104% (inactive)	7.31% (inactive)	96.5	104	-7.03% (inactive)	-0.33% (inactive)
CN1C(=O)CCC1(O)c1ccccc1 (stereo not given)	89	98% (inactive)	89% (inactive)	116% (inactive)	92.3% (inactive)	0.975% (inactive)	91.3	92.3	0.91% (inactive)	-8.17% (inactive)
O=C(N1CCCCCC1)N1CCN(C(=O)N2CCOCC2)CC1	105	104% (inactive)	105% (inactive)	94.9% (inactive)	98.9% (inactive)	5.18% (inactive)	93.7	98.9	0.92% (inactive)	-8.55% (inactive)
CCOC(=O)c1c(C)n(C)c2ccc(OC)c(NC(=O)CCN3CCSCC3)c12	122	91.5% (inactive)	122% (inactive)	96.7% (inactive)	83.5% (inactive)	-1.65% (inactive)	85.1	83.5	-2.89% (inactive)	-2.74% (inactive)
Cc1cc(C(F)(F)F)nn1Cc1ccc(C(=O)NCc2ccco2)o1	97	105% (inactive)	97% (inactive)	95.3% (inactive)	89.9% (inactive)	0.38% (inactive)	89.5	89.9	-0.53% (inactive)	0.82% (inactive)
Nc1nonc1NC(=O)CSc1nc2ccccc2s1	86	110% (inactive)	86% (inactive)	91.2% (inactive)	90.8% (inactive)	4.11% (inactive)	86.7	90.8	6.18% (inactive)	-8% (inactive)
Cc1ccc(C)c(/C(O)=C2\C(=O)C(=O)N(CCCN3CCOCC3)C2c2cccnc2)c1 (stereo not given)	99	101% (inactive)	99% (inactive)	91.4% (inactive)	90.2% (inactive)	-5.11% (inactive)	95.3	90.2	-3.59% (inactive)	-2.33% (inactive)
